Published values pooled from the literature.
Compare with care: the assays were run in different laboratories.
Organism: Human immunodeficiency virus 1
Read-out: viral replication

| Compound | test | test system | setting | endpoint | value |
| --- | --- | --- | --- | --- | --- |
| C[C@@H](O[C@H]1OCCN(Cc2n[nH]c(=O)[nH]2)[C@H]1c1ccc(F)cc1)c1cc(C(F)(F)F)cc(C(F)(F)F)c1 | inhibitor | human PBMC | clinical isolate | IC50 | 6370 nM |
| CC(C)CN(C[C@@H](O)[C@H](Cc1ccccc1)NC(=O)O[C@H]1CCO[C@H]2OCC[C@H]21)S(=O)(=O)c1ccc(C(=O)O)cc1 | inhibitor | MT2 |  | IC50 | > 1000 nM |
| COc1ccccc1NC(=O)c1ccccc1Cl |  | MT4 |  | IC50 | > 50000 nM |
| Cc1c(O)cccc1C(=O)N[C@@H](CSc1ccccc1)[C@H](O)CN1C[C@H]2CCCC[C@H]2C[C@H]1C(=O)NC(C)(C)C |  | human PBMC |  | IC50 | 12 nM |
| Cc1cn([C@H]2C[C@H](N=[N+]=[N-])[C@@H](CO)O2)c(=O)[nH]c1=O |  | human PBMC | clinical isolate | IC90 | > 1000 nM |
| CC(C)CN(C[C@@H](O)[C@H](Cc1ccccc1)NC(=O)O[C@H]1CO[C@H]2OCC[C@H]21)S(=O)(=O)c1ccc(N)cc1 |  | MT2 |  | IC50 | 3.3 nM |
| CC(C)CN(C[C@@H](O)[C@H](Cc1ccccc1)NC(=O)O[C@H]1CCO[C@H]2OCC[C@H]21)S(=O)(=O)c1ccc(B(O)O)cc1 | inhibitor | MT2 |  | IC50 | 120 nM |
| CC(C)c1nc(CN(C)C(=O)N[C@H](C(=O)N[C@@H](Cc2ccccc2)C[C@H](O)[C@H](Cc2ccccc2)NC(=O)OCc2cncs2)C(C)C)cs1 | inhibitor | human PBMC | clinical isolate | IC90 | 92.3 nM |
| CC(C)CN(C[C@@H](O)[C@H](Cc1ccccc1)NC(=O)O[C@H]1CO[C@H]2OCC[C@H]21)S(=O)(=O)c1ccc(B(O)O)cc1 |  | MT4 |  | IC50 | 48.9 nM |
| CC(C)Nc1cccnc1N1CCN(C(=O)c2cc3cc(NS(C)(=O)=O)ccc3[nH]2)CC1 | inhibitor | human PBMC | clinical isolate | IC50 | 30.6 nM |
| CSCC[C@H](NC(C)=O)C(=O)N[C@@H](CC(C)C)C(=O)N[C@@H](CCCNC(=N)N)C(=O)N[C@@H](Cc1c[nH]c2ccccc12)C(=O)N[C@@H](CO)C(=O)N[C@@H](CCCNC(=N)N)C(=O)N[C@@H](CCCCN)C(=O)N[C@@H](CC(C)C)C(=O)N1CCC[C@H]1C(=O)N[C@@H](CS)C(=O)N[C@H](C(=O)N[C@@H](CO)C(=O)O)C(C)C | inhibitor | TZM-bl |  | IC50 | > 10000 nM |
| Cc1cccc(C)c1OCC(=O)N[C@@H](Cc1ccccc1)[C@@H](O)C[C@H](Cc1ccccc1)NC(=O)[C@H](C(C)C)N1CCCNC1=O |  | MT4 |  | IC50 | 13 nM |
